From ChEMBL document CHEMBL5331127, “Discovery of ARD-2051 as a Potent and Orally Efficacious Proteolysis Targeting Chimera (PROTAC) Degrader of Androgen Receptor for the Treatment of Advanced Prostate Cancer” (J Med Chem, 2023)
Active and inactive are the calls of the source.

Tests used:
[1] = Metabolic stability in human liver microsomes assessed as half life at 1 uM measured upto 45 mins in presence of NADPH by LC-MS/MS analysis; assay type: ADME, Microsome; details: 0.75 h
In short: (§1)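 Pooled liver microsomes from each species: 1 μM compound with 0.5 mg/mL microsomes and 1.7 mM NADPH in 0.1 M K-phosphate, pH 7.4, 5 mM MgCl2, 37 °C. Sampled at 0, 5, 10, 15, 30 and 45 min with cold ACN quench. No-NADPH incubation as negative control; ketanserin as positive control. LC-MS/MS; half-life from ln(remaining) versus time.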

[2] = Plasma protein binding in dog at 1 uM after 5 hrs by equilibrium dialysis based LC-MS/MS analysis; assay type: ADME, cell-free, Canis lupus familiaris
In short: (§2)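 Equilibrium dialysis of pooled plasma of each species spiked at 1 μM against 0.1 M sodium phosphate, pH 7.4. 5 h at 37 °C with shaking at 60 rpm. Both sides matrix-matched, ACN/IS quench, LC/MS. % bound = 100 − (buffer/plasma peak-area ratio × 100); recovery also calculated. Warfarin as reference.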

Cytochrome P450 2C9 = Cytochrome P450 2C9 (Homo sapiens, UniProt P11712); assay: Inhibition of CYP2C9 in human liver microsomes preincubated for 5 mins followed by NADPH addition and measured after 10 mins by LC/MS analysis; assay type: ADME, Microsome
Sequence of Cytochrome P450 2C9 (P11712 whole entry): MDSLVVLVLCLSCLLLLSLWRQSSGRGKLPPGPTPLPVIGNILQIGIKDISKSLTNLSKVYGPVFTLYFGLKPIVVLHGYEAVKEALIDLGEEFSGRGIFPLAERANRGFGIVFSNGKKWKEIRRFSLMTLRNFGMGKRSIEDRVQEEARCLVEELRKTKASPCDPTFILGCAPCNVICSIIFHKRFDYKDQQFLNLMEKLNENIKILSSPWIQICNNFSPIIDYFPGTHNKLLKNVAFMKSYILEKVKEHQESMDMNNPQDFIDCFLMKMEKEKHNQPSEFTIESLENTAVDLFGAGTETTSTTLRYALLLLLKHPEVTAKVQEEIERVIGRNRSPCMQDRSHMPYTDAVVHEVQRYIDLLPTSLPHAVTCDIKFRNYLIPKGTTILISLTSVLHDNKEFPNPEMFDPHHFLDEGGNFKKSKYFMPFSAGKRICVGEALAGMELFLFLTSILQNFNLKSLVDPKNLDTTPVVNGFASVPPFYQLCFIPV

[3] = Metabolic stability in mouse liver microsomes assessed as half life at 1 uM measured upto 45 mins in presence of NADPH by LC-MS/MS analysis; assay type: ADME, Microsome; details: 0.75 h; in short: as §1
[4] = Plasma protein binding in rat at 1 uM after 5 hrs by equilibrium dialysis based LC-MS/MS analysis; assay type: ADME, cell-free; in short: as §2
[5] = Volume of distribution at steady state in ICR mouse at 2 mg/kg, iv measured upto 24 hrs by LC-MS/MS analysis; assay type: ADME, organism-based; details: in vivo
In short: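 Male ICR mice. IV 2 mg/kg and PO 5 mg/kg, both in 10% PEG400 + 90% PBS adjusted to pH 8.0. Plasma sampled to 24 h; F from IV and PO exposure.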

[6] = Metabolic stability in rat liver microsomes assessed as half life at 1 uM measured upto 45 mins in presence of NADPH by LC-MS/MS analysis; assay type: ADME, Microsome; details: 0.75 h; in short: as §1
[7] = Clearance in Sprague-Dawley rat at 1 mg/kg, iv measured upto 24 hrs by LC-MS/MS analysis; assay type: ADME, organism-based; details: in vivo
In short: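 Male Sprague Dawley rats received a single intravenous dose of 1 mg/kg, formulated in 10% PEG400 + 90% PBS adjusted to pH 8.0 with 0.5 N NaOH.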

[8] = Metabolic stability in human plasma assessed as half life at 1 uM measured upto 120 mins by LC-MS/MS analysis; assay type: ADME, cell-free; details: 2 h
In short: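 Compound at 1 μM final in pre-warmed plasma of each species, 37 °C for up to 2 h. ACN/IS quench at 0, 5, 15, 30, 60 and 120 min; LC/MS. Procaine as reference (benfluorex for rat). t1/2 = 0.693/slope of ln(fraction remaining) versus time.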

Mus musculus = assay: In vivo induction of androgen receptor degradation in human VCaP cells xenografted in CB17 SCID mouse assessed as reduction in FKBP5 mRNA level at 12.5 mg/kg, po measured after 6 to 24 hrs by qRT-PCR analysis; assay type: functional, organism-based; details: time 6-24 hrs
[9] = Clearance in Beagle dog at 1 mg/kg, iv measured upto 24 hrs by LC-MS/MS analysis; assay type: ADME, organism-based, Canis lupus familiaris; details: in vivo
In short: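 Male ICR mice (2 mg/kg), male SD rats (1 mg/kg) or male Beagle dogs (1 mg/kg) given a single intravenous dose in 10% PEG400 + 90% PBS adjusted to pH 8.0 with NaOH.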

VCaP [10] = assay: Antitumor activity against human VCaP cells xenografted in CB17 SCID mouse assessed as tumor growth inhibition at 3.75 mg/kg, po administered for 21 days; assay type: functional; details: 504 h, time 21 day, read-out: TGI
In short: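 SCID mice bearing VCaP xenografts dosed by oral gavage once daily for 21 days at 3.75, 7.5, 12.5 or 25 mg/kg. Tumour growth inhibition calculated against vehicle-treated mice at the end of treatment; body weight monitored.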

[11] = molecular target: T1, Androgen receptor (Homo sapiens) (UniProt P10275); assay: Induction of androgen receptor degradation in human VCaP cells at 100 to 1000 nM incubated for 24 hrs by proteomic analysis; assay type: cell-based; details: dose 100-1000 nM
T1 sequence (whole entry): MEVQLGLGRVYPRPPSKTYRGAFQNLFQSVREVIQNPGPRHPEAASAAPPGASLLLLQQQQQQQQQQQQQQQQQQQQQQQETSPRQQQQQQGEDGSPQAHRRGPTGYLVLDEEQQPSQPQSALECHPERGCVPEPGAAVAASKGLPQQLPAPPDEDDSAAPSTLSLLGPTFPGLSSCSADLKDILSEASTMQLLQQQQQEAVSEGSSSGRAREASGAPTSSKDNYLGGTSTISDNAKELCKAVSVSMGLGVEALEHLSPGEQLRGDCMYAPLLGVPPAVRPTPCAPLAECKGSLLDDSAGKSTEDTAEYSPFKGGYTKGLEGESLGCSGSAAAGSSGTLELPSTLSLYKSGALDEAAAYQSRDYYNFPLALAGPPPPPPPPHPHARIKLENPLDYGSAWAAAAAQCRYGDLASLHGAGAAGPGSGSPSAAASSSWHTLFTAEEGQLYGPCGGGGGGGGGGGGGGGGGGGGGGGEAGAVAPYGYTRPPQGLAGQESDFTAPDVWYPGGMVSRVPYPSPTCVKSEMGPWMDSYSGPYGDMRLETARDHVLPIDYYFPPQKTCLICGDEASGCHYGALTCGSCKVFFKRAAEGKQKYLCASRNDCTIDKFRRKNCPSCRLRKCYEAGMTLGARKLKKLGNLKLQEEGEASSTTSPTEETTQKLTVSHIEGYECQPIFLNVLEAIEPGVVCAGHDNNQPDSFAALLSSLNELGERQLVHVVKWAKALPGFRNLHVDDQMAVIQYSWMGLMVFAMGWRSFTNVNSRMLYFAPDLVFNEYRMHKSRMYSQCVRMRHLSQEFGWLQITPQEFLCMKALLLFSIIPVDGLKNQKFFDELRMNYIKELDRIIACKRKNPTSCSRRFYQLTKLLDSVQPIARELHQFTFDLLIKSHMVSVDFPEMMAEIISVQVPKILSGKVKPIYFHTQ
In short: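 VCaP cells treated for 24 h with degrader at 100 nM or 1 μM, or with ARi-12 at 10 μM. Multiplexed quantitative proteomics, normalised to DMSO, three independent replicates. Cut-off p ≤0.05 and fold change >2.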

Cytochrome P450 3A4 = Cytochrome P450 3A4 (Homo sapiens, UniProt P08684); assay: Inhibition of CYP3A4 in human liver microsomes using […] as substrate preincubated for 5 mins followed by NADPH addition and measured after 5 mins by LC/MS analysis; assay type: ADME, Microsome
Sequence of Cytochrome P450 3A4 (P08684 whole entry): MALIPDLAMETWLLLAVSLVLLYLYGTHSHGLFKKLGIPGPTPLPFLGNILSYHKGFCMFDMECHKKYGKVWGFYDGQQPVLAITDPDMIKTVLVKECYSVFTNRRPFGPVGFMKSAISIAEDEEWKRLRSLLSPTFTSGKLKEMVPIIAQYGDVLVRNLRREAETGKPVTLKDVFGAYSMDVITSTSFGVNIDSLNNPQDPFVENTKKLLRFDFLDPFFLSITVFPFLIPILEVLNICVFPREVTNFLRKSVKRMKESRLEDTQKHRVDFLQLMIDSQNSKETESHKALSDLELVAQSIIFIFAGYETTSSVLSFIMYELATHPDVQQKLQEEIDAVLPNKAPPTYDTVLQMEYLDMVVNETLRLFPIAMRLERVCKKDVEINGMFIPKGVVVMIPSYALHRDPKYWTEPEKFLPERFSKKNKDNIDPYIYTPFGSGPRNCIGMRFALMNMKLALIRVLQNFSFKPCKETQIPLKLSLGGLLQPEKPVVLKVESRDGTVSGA

[12] = Half life in Sprague-Dawley rat at 10 mg/kg, po measured up to 24 hrs by LC-MS/MS analysis; assay type: ADME, organism-based; details: in vivo
In short: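 Male SD rats given a single oral dose of 10 mg/kg in 5% DMSO + 10% Solutol + 85% saline.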

VCaP [13] = assay: Antitumor activity against human VCaP cells xenografted in CB17 SCID mouse assessed as tumor growth inhibition at 15 mg/kg, po administered for 21 days; assay type: functional; details: 504 h, time 21 day, read-out: TGI

Compound C[C@H]1CC2(CCN(c3ccc(C(=O)N4CCN(C5CN(c6ccc7c(c6)C(=O)N(C6CCC(=O)NC6=O)C7=O)C5)CC4)cc3)CC2)CN1c1ccc(C#N)c(Cl)c1 (stereo partly specified) has a t1/2 [1] of over 1 h, a PPB [2] of 99.3% and an IC50 (Cytochrome P450 2C9) of over 10 µM. It also gave a t1/2 [3] of over 1 h, a PPB [4] of 99.1% and a Vdss [5] of 1.3 L/kg. The t1/2 [6] was over 1 h, the clearance [7] was 10.2 mL/min/kg and the t1/2 [8] was over 2 h. The Activity (Mus musculus) was “Active”, the clearance [9] was 4.6 mL/min/kg and the inhibition in vivo at 3.75 mg/kg (VCaP [10]) was 44%. For the same compound, the Activity [11] was 82%, the IC50 (Cytochrome P450 3A4) was over 10 µM and the t1/2 [12] was 3.9 h. It also gave an inhibition in vivo at 15 mg/kg (VCaP [13]) of 61%.
